In ChEMBL document CHEMBL4393678, “Novel Tetrahydroquinazolinamines as Selective Histamine 3 Receptor Antagonists for the Treatment of Obesity” (J Med Chem, 2019) one finds Drug metabolism data, which are given here for one compound.

The nature of data set [1]: Drug level in C57BL/6J mouse serum assessed as metabolite formation treated with 4-(4-Methoxyphenyl)-8-methyl-5,6,7,8-tetrahydroquinazolin-2-amine at 20 mg/kg, po by LC-MS/MS analysis. In kind it is ADME, organism-based. The settings on record: in vivo. The essentials:
(§1)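 After a single 20 mg/kg oral dose in fasted male C57BL/6J mice (n=5 per time point), the demethylated metabolite was measured by LC-MS/MS (m/z 256.1→240.1) in serum and brain homogenate up to 24 h. Metabolite/parent AUC ratio was derived.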

A short description of data set [2]: Drug level in C57BL/6J mouse brain assessed as metabolite formation treated with 4-(4-Methoxyphenyl)-8-methyl-5,6,7,8-tetrahydroquinazolin-2-amine at 20 mg/kg, po by LC-MS/MS analysis. In kind it is ADME, organism-based. The settings on record: in vivo. The essentials:
as §1

For the compound `CC1CCCc2c(-c3ccc(O)cc3)nc(N)nc21` (configuration not stated), the Drug metabolism result in data set [1] and in data set [2] was “Metabolite_Detected” in each case.
